# Source: article PMC3746001 (ACS chemical biology, 2013)
# Like-named read-outs stand apart in the source and are kept apart here.
# Experiments:
# hetero-dimeric hpol γ = biological target: T1, hetero-dimeric hpol γ (Homo sapiens, UniProt P54098); experiment: Fluorescence-based polymerase assay, hpol γ; assay type: biochemical
# T1 sequence (P54098 1-1239): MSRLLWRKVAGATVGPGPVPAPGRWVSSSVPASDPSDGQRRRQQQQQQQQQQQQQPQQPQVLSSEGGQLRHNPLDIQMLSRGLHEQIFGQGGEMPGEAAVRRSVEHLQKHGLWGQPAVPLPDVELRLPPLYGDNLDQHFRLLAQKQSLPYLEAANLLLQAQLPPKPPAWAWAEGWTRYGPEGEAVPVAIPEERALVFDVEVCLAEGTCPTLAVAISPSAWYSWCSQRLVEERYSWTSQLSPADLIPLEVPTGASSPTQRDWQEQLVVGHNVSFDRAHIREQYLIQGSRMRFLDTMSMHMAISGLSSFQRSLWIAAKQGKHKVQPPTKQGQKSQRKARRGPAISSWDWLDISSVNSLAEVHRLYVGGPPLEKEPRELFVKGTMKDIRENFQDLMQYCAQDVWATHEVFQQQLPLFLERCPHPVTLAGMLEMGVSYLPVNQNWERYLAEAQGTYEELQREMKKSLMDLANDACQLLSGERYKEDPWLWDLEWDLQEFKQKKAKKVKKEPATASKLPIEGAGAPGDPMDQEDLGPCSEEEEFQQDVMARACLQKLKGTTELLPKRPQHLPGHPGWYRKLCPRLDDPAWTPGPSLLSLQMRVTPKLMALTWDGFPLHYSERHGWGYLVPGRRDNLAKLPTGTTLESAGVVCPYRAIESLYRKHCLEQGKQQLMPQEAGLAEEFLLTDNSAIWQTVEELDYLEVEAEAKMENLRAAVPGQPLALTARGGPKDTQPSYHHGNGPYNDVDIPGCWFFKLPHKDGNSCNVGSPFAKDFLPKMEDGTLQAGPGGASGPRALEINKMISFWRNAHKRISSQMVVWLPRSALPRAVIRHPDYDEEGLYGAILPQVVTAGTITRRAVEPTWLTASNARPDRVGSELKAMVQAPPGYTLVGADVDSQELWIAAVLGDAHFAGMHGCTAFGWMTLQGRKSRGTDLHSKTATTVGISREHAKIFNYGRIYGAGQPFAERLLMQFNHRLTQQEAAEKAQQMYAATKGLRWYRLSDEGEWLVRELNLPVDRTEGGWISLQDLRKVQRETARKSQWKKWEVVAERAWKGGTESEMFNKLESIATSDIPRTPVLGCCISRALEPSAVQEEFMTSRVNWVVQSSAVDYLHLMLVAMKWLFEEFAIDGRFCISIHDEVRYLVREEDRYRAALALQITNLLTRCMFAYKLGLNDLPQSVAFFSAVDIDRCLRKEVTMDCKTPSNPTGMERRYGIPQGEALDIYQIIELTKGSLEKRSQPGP
# T1 sequence (Q9UHN1 26-485 partner limits assumed): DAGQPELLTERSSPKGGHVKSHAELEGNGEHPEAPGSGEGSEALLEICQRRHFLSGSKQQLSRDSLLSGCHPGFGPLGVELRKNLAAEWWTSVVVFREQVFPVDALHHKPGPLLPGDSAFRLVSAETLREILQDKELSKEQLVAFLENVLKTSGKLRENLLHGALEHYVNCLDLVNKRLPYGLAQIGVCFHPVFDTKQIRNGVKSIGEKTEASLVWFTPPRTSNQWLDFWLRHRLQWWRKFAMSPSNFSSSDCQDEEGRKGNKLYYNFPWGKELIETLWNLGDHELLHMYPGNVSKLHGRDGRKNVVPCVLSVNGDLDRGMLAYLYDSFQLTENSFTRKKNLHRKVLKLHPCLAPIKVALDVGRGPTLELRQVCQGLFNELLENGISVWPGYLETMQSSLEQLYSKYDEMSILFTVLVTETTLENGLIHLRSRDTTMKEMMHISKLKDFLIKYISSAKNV
# HIV-1 RT = HIV-1 RT (Human immunodeficiency virus type 1 group M subtype B, UniProt P04585); experiment: Fluorescence-based polymerase assay, HIV-1 RT; assay type: biochemical
# Dpo4 = biological target: T2, Dpo4 (Saccharolobus solfataricus, UniProt Q97W02); experiment: Fluorescence-based polymerase assay, Dpo4; assay type: biochemical, Sulfolobus solfataricus
# T2 sequence (Q97W02 1-352): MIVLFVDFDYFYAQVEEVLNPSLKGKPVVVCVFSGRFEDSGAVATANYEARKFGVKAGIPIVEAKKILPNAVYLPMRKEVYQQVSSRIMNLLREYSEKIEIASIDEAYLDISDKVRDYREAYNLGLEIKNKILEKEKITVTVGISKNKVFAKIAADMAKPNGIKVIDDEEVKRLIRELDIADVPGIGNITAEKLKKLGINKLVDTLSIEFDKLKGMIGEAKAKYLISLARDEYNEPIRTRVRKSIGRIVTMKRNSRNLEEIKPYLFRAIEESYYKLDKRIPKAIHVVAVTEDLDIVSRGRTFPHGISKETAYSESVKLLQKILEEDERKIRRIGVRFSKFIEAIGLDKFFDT
# hpol ι = biological target: T3, hpol ι (Homo sapiens, UniProt Q9UNA4); experiment: Fluorescence-based polymerase assay, hpol ι; assay type: biochemical
# T3 sequence (Q9UNA4 26-446): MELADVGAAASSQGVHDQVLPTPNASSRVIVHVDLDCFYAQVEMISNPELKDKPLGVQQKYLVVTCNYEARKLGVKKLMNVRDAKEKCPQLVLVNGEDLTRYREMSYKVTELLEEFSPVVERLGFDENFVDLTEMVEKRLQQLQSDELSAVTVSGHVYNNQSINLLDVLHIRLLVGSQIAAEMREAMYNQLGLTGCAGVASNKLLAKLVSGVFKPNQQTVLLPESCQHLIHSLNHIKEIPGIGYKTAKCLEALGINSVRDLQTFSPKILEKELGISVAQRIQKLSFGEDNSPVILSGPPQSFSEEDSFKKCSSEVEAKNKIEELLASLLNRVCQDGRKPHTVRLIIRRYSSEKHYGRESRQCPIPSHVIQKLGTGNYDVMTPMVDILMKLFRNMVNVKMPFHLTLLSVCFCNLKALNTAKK
# hpol η = experiment: Steady-state kinetic analysis of hpol η activity in the presence of inhibitor; assay type: biochemical, human; conditions: for kcat: varying dTTP
# Summary of the method: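 Recombinant hpol η (His/GST-tagged in E. coli BL21(DE3), nickel then GST affinity, GST cleaved) in the fluorescence strand-displacement assay (TAMRA-labelled displaced strand), in 50 mM Tris pH 8.0, 40 mM NaCl, 2 mM DTT, 0.01% Tween-20. dTTP was 1–100 µM and inhibitor 0 or 1–50 µM. RFU were converted to product, linear velocities fit to a hyperbola and corrected for enzyme concentration to give kcat and Km,dTTP.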
structure (smiles),measurement,setting,value
"O=C1NC(=S)NC(=O)C1=Cc1cn(C(=O)c2ccccc2Br)c2ccc(Cl)cc12 [ITBA-12, 5-((1-(2-bromobenzoyl)-5-chloro-1H-indol-3-yl)methylene)-2-thioxodihydropyrimidine-4,6(1H,5H)-dione]",IC50,hetero-dimeric hpol γ,49 ± 6 µM
same,IC50,HIV-1 RT,~80 µM
same,IC50,Dpo4,~80 µM
same,IC50,hpol ι,~80 µM
same,Km,"hpol η; read-out: Km,dTTP, varying dTTP, [ITBA-12] 1 μM",6.7 ± 0.9 µM
same,Km,"hpol η; read-out: Km,dTTP, varying dTTP, [ITBA-12] 10 μM",7.6 ± 1 µM
same,Km,"hpol η; read-out: Km,dTTP, varying dTTP, [ITBA-12] 20 μM",8.5 ± 1.4 µM
same,Km,"hpol η; read-out: Km,dTTP, varying dTTP, [ITBA-12] 40 μM",15 ± 2 µM
same,Km,"hpol η; read-out: Km,dTTP, varying dTTP, [ITBA-12] 50 μM",26.7 ± 5.6 µM
same,kcat,hpol η; [ITBA-12] 1 μM,0.065 ± 0.0017 s⁻¹
same,kcat,hpol η; [ITBA-12] 10 μM,0.0717 ± 0.0017 s⁻¹
same,kcat,hpol η; [ITBA-12] 20 μM,0.0667 ± 0.0033 s⁻¹
same,kcat,hpol η; [ITBA-12] 40 μM,0.07 ± 0.0033 s⁻¹
same,kcat,hpol η; [ITBA-12] 50 μM,0.0583 ± 0.005 s⁻¹
